Published values of several laboratories.
Lines come from different studies, so protocols differ.
Target: Tyrosine-protein kinase CSK (CSK, Homo sapiens, UniProt P41240)

| Compound | effect on | method | concentration | remaining binding [%] |
| --- | --- | --- | --- | --- |
| Cc1cnc(Nc2ccc(C(=O)N3CCC(N4CCCC4)CC3)cc2)nc1-c1cc2ccccc2s1 | binding | competition with immobilised ligand | 1 µM | 62 |
| COc1ccc2c(c1)O[C@@H](c1ccc(OC)c(OC)c1)C[C@H]2NC(=O)C1(c2ccc3c(c2)OC(F)(F)O3)CC1 | cell-free assay | competition with immobilised ligand | 1 µM | 87 |
| CN(CCCC(F)(F)F)c1nccc(-c2cnn3ncccc23)n1 | binding |  | 1 µM | 91 |
| O=C(NCCCN1CCOCC1)c1ccc(Nc2ncc(Cl)c(-c3ccc(Cl)s3)n2)cc1 | binding | competition with immobilised ligand | 1 µM | 86 |
| CNC(=O)[C@@H]1CC[C@@H](n2c(-c3ccc4cnccc4c3)nc3ccc(C(=O)NCc4cccc(C(N)=O)c4)cc32)C1 | binding | competition with immobilised ligand | 1 µM | 100 |
| N[C@@H]1CCN(c2nccc(-c3cnn4ncccc34)n2)C1 | binding |  | 1 µM | 94 |
| CC(=O)C1=C(C)N(c2cccc(C(F)(F)F)c2)C(=O)N[C@@H]1c1ccc(C#N)nc1 | cell-free assay | competition with immobilised ligand | 1 µM | 90 |
| COc1ccnn2ncc(-c3ccnc(N(C)C)n3)c12 | binding |  | 1 µM | 96 |
| O=C(Nc1c[nH]nc1C(=O)NC1CCNCC1)c1cc(F)cc(F)c1 | binding | competition with immobilised ligand | 1 µM | 100 |
| CCN1CCN(Cc2ccc(C(=O)Nc3ccc(C)c(Oc4ccc5c(c4)CC(=O)N5)c3)cc2C(F)(F)F)CC1 | binding | competition with immobilised ligand | 1 µM | 100 |
| C[C@H]1CCN(c2nccc(-c3cnn4ncccc34)n2)C1 | binding |  | 1 µM | 83 |
| CCc1ccccc1C(=O)Nc1n[nH]c2c(C)c(F)c(C3C(C#N)=C(C)N(C)C(C)=C3C#N)cc12 | cell-free assay | competition with immobilised ligand | 1 µM | 98 |
| Cc1ccc(-n2nc(C(C)(C)C)cc2NC(=O)Nc2ccc(-n3c(N)c(C(N)=O)c4nc5ccccc5nc43)cc2)cc1 | cell-free assay | competition with immobilised ligand | 1 µM | 0.9 |
| O=C(c1ccc(Nc2ncc(Cl)c(-c3cc4ccccc4s3)n2)cc1)N1CCC(N2CCCC2)CC1 | binding | competition with immobilised ligand | 1 µM | 87 |
| Nc1c(C(=O)NCc2ccc(C(=O)NCCCC3CCCCC3)cc2)cnn1-c1ccccc1 | cell-free assay | competition with immobilised ligand | 0.1 µM | 100 |
| CN(C)c1ncc(F)c(-c2cnn3ncccc23)n1 | binding |  | 1 µM | 98 |
| COc1cnc(Nc2cccc(S(N)(=O)=O)c2)nc1N1CCN(c2ccccc2)CC1 | binding | competition with immobilised ligand | 1 µM | 100 |
| O=C1CCc2cc(Nc3cc(OC4CCOCC4)c([N+](=O)[O-])cc3Cl)ccc2N1 | cell-free assay | competition with immobilised ligand | 1 µM | 98 |
| Nc1ncc2c(n1)-c1c([nH]c3ccc(C#CC4CC4)cc13)CCCC2 | binding | competition with immobilised ligand | 1 µM | 96 |
| C[C@H](NC(=O)c1cnc2n1[C@](C)(Cc1ccc(C#N)cc1)C(=O)N2c1cc(Cl)c(F)c(Cl)c1)C(=O)NC1(c2ccccn2)CC1 | cell-free assay | competition with immobilised ligand | 1 µM | 100 |
| c1cnn2ncc(-c3ccnc(N4CCC45COC5)n3)c2c1 | binding |  | 1 µM | 88 |
